# Measured values from different studies.
# Each line is one published result; the experiments were not run side by side.
# ATM: Serine-protein kinase ATM (ATM, Homo sapiens, UniProt Q13315)
# D14: D14 (Arabidopsis thaliana, UniProt Q9SQR3)
# AMY2: Pancreatic alpha-amylase (AMY2, Sus scrofa, UniProt P00690)
Structure (SMILES),target,test,conditions,measurement,value
COc1ccc2oc(-c3ccc4nc(N)oc4c3)c/c(=N\c3ccccc3NC(=O)CCN)c2c1,ATM,"binding, competition with immobilised ligand",1 µM,remaining binding,94%
CC(=O)/C=C/C=C(C)/C=C/C1=C(C)CCCC1(C)C,D14,"thermal stability, DSF",50 µM,ΔTm,1.3 °C
C[C@]1(O)CCCN(c2nc(Nc3ccc(S(=O)(=O)N[C@H]4CC[C@H](CN5CCN(c6ccc(C7CCC(=O)NC7=O)cc6F)CC5)CC4)cc3Cl)ncc2C(F)(F)F)C1 (some centres unmarked),"Cyclin-dependent kinase 4, with cyclin D3 (CDK4, Homo sapiens, UniProt P11802)","binding, competition with immobilised ligand",1 µM,remaining binding,100%
C1=C/COCc2cc(ccc2OCCN2CCCC2)Nc2nccc(n2)-c2cccc(c2)COC/1,"MAP kinase-activated protein kinase 5 (MAPKAPK5, Homo sapiens, UniProt Q8IW41)",binding,0.1 µM,remaining binding,75%
Cc1cc(O)c(-c2ccc([C@@H](C)CN(C)C)cc2)c2c1[nH]c(=O)c1sccc12,ATM,"cell-free assay, inhibitor","0.1 µM, lysate",inhibition,6.43%
CC1=C(/C=C/C(C)=C/C=O)C(C)(C)C[C@H](O)C1,D14,"thermal stability, DSF",50 µM,ΔTm,-3.04 °C
C#Cc1cc(-c2cc(Nc3nc(N[C@@H](C)c4ccc(F)cn4)ncc3Cl)n[nH]2)ccc1C=O,"Eukaryotic translation initiation factor 2-alpha kinase 3 (EIF2AK3, Homo sapiens, UniProt Q9NZJ5)","enzyme activity, inhibitor",0.2 µM,inhibition,16.5%
COc1cc(O)c2c(c1)O[C@H](c1ccccc1)CC2=O,AMY2,"enzyme activity, inhibitor","50 µM, 30 min",inhibition,12.7%
CC(=O)/C=C/C=C(C)/C=C/C1=C(C)CC(O)CC1(C)C (stereo in doubt),D14,thermal stability,20 µM,ΔTm,4.65 °C
O=c1cc(-c2ccc(O)c(O)c2)oc2c(Br)c(O)c(Br)c(O)c12,AMY2,"enzyme activity, inhibitor","50 µM, 30 min",inhibition,99.8%
CC1=CC(O/C=C2/C(=O)OC3c4ccccc4CC23)OC1=O (racemic),D14,"thermal stability, DSF",10 µM,ΔTm,-7.04 °C
O=C1C[C@@H](c2ccccc2)Oc2cc(O)cc(O)c21,AMY2,"enzyme activity, inhibitor",50 µM,inhibition,25.2%
CCCCC(=O)Nc1ccc(-c2ccc3ncn(CCC)c(=O)c3c2)cn1,"Ephrin type-A receptor 5 (EPHA5, Homo sapiens, UniProt P54756)","binding, competition with immobilised ligand",0.5 µM,remaining binding,84%
O=C1C[C@@H](c2ccc(O)cc2)Oc2cc(O)cc(O)c21,AMY2,"enzyme activity, inhibitor",50 µM,inhibition,33.3%
Cc1cc(F)cc2c(CCC(=O)N[C@@H]3C(=O)NC[C@H]3O)c(-c3ccc(F)cc3)[nH]c12,"Muscarinic acetylcholine receptor M2 (CHRM2, Homo sapiens, UniProt P08172)",cell-free assay,10 µM,inhibition,-4%
O=c1cc(-c2ccc(O)cc2)oc2c(Br)c(O)c(Br)c(O)c12,AMY2,"enzyme activity, inhibitor","50 µM, 30 min",inhibition,68.2%
CC1=C(/C=C/C(C)=C/C=O)C(C)(C)CCC1,D14,"thermal stability, DSF",100 µM,ΔTm,-9.02 °C
